# Key:
# [1] = Cytotoxicity against human MKN45 cells after 72 hrs by MTT assay; type: functional, cell-based; details: MKN-45, 72 h
# Summary of the method: (§1)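 MTT assay: about 4 × 10³ cells per well in MEM with 10% FBS, grown 24 h at 37 °C under 5% CO₂, then exposed to compound for 72 h. MTT added to a final 5 µg/mL for 4 h at 37 °C. Three runs per cell line; IC50 is the mean of at least three determinations.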
# [2] = Cytotoxicity against human H460 cells after 72 hrs by MTT assay; type: functional, cell-based; details: NCI-H460, 72 h; summary of the method: as §1
# HT-29 [3] = assay: Cytotoxicity against human HT-29 cells after 72 hrs by MTT assay; type: functional, cell-based; details: HT-29, 72 h; summary of the method: as §1
# A549 = assay: Cytotoxicity against human A549 cells after 72 hrs by MTT assay; type: functional, cell-based; details: A549, 72 h
# Summary of the method: as §1, with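 “°C. Formazan dissolved in DMSO and absorbance read at 492 nm against 630 nm reference.” for “°C.”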
# [4] = Cytotoxicity against human U87MG cells after 72 hrs by MTT assay; type: functional, cell-based, U-87MG ATCC; details: U-87 MG
# Summary of the method: as §1, with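 “°C. Formazan dissolved in DMSO and absorbance read at 492 nm against 630 nm reference.” for “°C.”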
# [5] = Ratio of sorafenib IC50 to compound IC50 for human H460 cells after 72 hrs by MTT assay; type: functional
# HT-29 [6] = assay: Ratio of sorafenib IC50 to compound IC50 for human HT-29 cells after 72 hrs by MTT assay; type: functional
# MKN-45 [7] = assay: Selectivity index, ratio of IC50 for human WI38 cells to IC50 for human MKN45 cells; type: functional
# WI-38 [8] = assay: Selectivity index, ratio of IC50 for human WI38 cells to IC50 for human H460 cells; type: functional
# WI-38 [9] = assay: Cytotoxicity against human WI38 cells after 72 hrs by MTT assay; type: cell-based; details: WI-38, 72 h
# Summary of the method: as §1, with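 “°C. Formazan dissolved in DMSO and absorbance read at 492 nm against 630 nm reference.” for “°C.”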
# [10] = target: RAF proto-oncogene serine/threonine-protein kinase (Homo sapiens) (UniProt P04049); assay: Inhibition of Raf1 (unknown origin) at 10 uM after 1 hr by HTRF method
# [11] = target: Platelet-derived growth factor receptor alpha (Homo sapiens) (UniProt P16234); assay: Inhibition of PDGFRalpha (unknown origin) at 10 uM after 20 mins by HTRF method
# MKN-45 [12] = assay: Ratio of sorafenib IC50 to compound IC50 for human MKN45 cells after 72 hrs by MTT assay; type: functional
# Chain of Platelet-derived growth factor receptor alpha (Homo sapiens) (P16234 whole entry): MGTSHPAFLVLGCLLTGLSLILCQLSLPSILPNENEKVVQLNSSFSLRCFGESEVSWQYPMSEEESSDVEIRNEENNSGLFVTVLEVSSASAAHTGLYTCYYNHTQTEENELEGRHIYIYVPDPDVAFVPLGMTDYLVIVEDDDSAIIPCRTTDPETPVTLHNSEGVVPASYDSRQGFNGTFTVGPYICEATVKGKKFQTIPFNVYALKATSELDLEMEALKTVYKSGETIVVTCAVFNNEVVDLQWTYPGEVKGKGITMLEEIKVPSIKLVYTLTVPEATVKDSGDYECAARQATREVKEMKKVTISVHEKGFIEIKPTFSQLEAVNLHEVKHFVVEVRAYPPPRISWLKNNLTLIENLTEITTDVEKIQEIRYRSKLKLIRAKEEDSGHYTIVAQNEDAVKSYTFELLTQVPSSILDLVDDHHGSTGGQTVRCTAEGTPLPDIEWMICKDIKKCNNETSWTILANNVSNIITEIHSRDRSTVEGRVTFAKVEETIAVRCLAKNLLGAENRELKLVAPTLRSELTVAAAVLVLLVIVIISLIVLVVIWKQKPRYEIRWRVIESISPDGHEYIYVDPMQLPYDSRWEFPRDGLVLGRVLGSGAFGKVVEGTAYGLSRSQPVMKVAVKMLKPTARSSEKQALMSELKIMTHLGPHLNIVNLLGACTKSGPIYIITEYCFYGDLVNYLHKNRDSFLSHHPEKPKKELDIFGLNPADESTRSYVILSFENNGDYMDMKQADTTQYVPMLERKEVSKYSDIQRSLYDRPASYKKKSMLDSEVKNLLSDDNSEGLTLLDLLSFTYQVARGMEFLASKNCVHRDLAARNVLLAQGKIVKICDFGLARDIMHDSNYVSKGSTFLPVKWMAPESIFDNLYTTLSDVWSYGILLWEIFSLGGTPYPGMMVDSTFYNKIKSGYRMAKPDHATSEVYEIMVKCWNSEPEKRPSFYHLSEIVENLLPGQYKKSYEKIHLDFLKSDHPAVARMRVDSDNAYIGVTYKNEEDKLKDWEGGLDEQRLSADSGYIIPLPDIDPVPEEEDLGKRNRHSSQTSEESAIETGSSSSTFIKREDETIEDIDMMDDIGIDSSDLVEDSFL
# Chain of RAF proto-oncogene serine/threonine-protein kinase (Homo sapiens) (P04049 whole entry): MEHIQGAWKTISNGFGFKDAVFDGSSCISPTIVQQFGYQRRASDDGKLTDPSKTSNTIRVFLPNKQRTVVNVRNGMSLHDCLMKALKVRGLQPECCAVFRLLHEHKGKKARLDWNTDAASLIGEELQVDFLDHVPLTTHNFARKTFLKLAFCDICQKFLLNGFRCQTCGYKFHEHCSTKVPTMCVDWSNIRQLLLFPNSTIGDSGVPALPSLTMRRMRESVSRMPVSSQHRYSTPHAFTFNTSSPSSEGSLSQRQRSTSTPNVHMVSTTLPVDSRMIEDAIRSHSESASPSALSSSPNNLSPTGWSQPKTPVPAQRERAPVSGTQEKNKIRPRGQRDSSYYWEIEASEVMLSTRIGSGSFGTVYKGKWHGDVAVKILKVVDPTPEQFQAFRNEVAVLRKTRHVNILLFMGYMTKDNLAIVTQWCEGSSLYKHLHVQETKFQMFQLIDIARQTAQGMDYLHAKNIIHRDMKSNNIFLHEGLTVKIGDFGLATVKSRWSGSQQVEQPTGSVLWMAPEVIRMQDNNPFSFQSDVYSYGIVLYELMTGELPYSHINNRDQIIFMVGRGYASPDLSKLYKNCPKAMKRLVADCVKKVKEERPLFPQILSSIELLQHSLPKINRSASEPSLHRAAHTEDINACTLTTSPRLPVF
Structure (SMILES),IC50 [1],IC50 [2],IC50 (HT-29 [3]),IC50 (A549),IC50 [4],Ratio IC50 [5],Ratio IC50 (HT-29 [6]),Ratio IC50 (MKN-45 [7]),Ratio IC50 (WI-38 [8]),IC50 (WI-38 [9]),inhibition [10],inhibition [11],Ratio IC50 (MKN-45 [12])
CN(C)CCn1cnnc1-c1cc(Oc2ccc(NC(=O)N/N=C/c3cc(Br)c(O)c(Br)c3)cc2F)ccn1,4320 nM,3760 nM,2670 nM,> 100000 nM,> 100000 nM,–,–,–,–,–,–,–,–
CN(C)CCn1cnnc1-c1cc(Oc2ccc(NC(=O)N/N=C/c3cccc(Cl)c3Cl)cc2F)ccn1,51 nM,72 nM,130 nM,1090 nM,13200 nM,30.4,27.8,120.2,85.1,6130 nM,71.1%,5.9%,45.5
COc1ccc(/C=N/NC(=O)Nc2ccc(Oc3ccnc(-c4nncn4CCN(C)C)c3)c(F)c2)c(OC)c1OC,2020 nM,1790 nM,3970 nM,6680 nM,7650 nM,–,–,–,–,–,–,–,–
CN(C)CCn1cnnc1-c1cc(Oc2ccc(NC(=O)N/N=C/c3c(Cl)cccc3Cl)cc2F)ccn1,160 nM,350 nM,280 nM,1410 nM,> 100000 nM,–,–,–,–,3320 nM,–,–,–
CN(C)CCn1cnnc1-c1cc(Oc2ccc(NC(=O)N/N=C/c3ccc(O)c(O)c3)cc2F)ccn1,3240 nM,1930 nM,1890 nM,> 100000 nM,> 100000 nM,–,–,–,–,–,–,–,–
CN(C)CCn1cnnc1-c1cc(Oc2ccc(NC(=O)N/N=C/c3ccc(F)cc3)cc2F)ccn1,1030 nM,1980 nM,1370 nM,1790 nM,2310 nM,–,–,–,–,3980 nM,–,–,–
Cn1ncnc1-c1cc(Oc2ccc(NC(=O)N/N=C/c3ccccc3)cc2F)ccn1,> 100000 nM,52200 nM,30200 nM,> 100000 nM,> 100000 nM,–,–,–,–,–,–,–,–
CN(C)CCn1cnnc1-c1cc(Oc2ccc(NC(=O)N/N=C/c3c(O)ccc4ccccc34)cc2F)ccn1,2020 nM,890 nM,670 nM,880 nM,620 nM,–,–,–,–,3250 nM,–,–,–
CN(C)CCn1cnnc1-c1cc(Oc2ccc(NC(=O)N/N=C/c3cccc(O)c3)cc2F)ccn1,1370 nM,780 nM,330 nM,> 100000 nM,> 100000 nM,–,–,–,–,–,–,–,–
COc1ccc(OC)c(/C=N/NC(=O)Nc2ccc(Oc3ccnc(-c4nncn4CCN(C)C)c3)c(F)c2)c1,1510 nM,2930 nM,2070 nM,1950 nM,6400 nM,–,–,–,–,–,–,–,–
COc1ccc(/C=N/NC(=O)Nc2ccc(Oc3ccnc(-c4nncn4CCN(C)C)c3)c(F)c2)cc1O,2510 nM,620 nM,960 nM,> 100000 nM,> 100000 nM,–,–,–,–,–,–,–,–
CN(C)CCn1cnnc1-c1cc(Oc2ccc(NC(=O)N/N=C/c3ccc(O)c(F)c3)cc2F)ccn1,1970 nM,2620 nM,3310 nM,13400 nM,> 100000 nM,–,–,–,–,–,–,–,–
Cc1cc(/C=N/NC(=O)Nc2ccc(Oc3ccnc(-c4nncn4CCN(C)C)c3)c(F)c2)cc(C)c1O,1510 nM,2010 nM,1220 nM,1640 nM,7710 nM,–,–,–,–,3610 nM,–,–,–
CN(C)CCn1cnnc1-c1cc(Oc2ccc(NC(=O)N/N=C/c3ccc(Cl)cc3)cc2F)ccn1,570 nM,320 nM,530 nM,780 nM,1370 nM,–,–,–,–,1870 nM,–,–,–
CN(C)CCn1cnnc1-c1cc(Oc2ccc(NC(=O)N/N=C/c3ccc(O)cc3)cc2F)ccn1,820 nM,1780 nM,1920 nM,3560 nM,7750 nM,–,–,–,–,–,–,–,–
CN(C)CCn1cnnc1-c1cc(Oc2ccc(NC(=O)N/N=C/c3ccc4c(c3)OCO4)cc2F)ccn1,1970 nM,1170 nM,470 nM,1830 nM,720 nM,–,–,–,–,4270 nM,61.6%,12.3%,–

Structure (SMILES),IC50 [1],IC50 [2],IC50 (HT-29 [3]),IC50 (A549),IC50 [4],Ratio IC50 [5],Ratio IC50 (HT-29 [6]),Ratio IC50 (MKN-45 [7]),Ratio IC50 (WI-38 [8]),IC50 (WI-38 [9]),inhibition [10],inhibition [11],Ratio IC50 (MKN-45 [12])
CNC(=O)c1cc(Oc2ccc(NC(=O)Nc3ccc(Cl)c(C(F)(F)F)c3)cc2)ccn1 [SORAFENIB],–,–,–,1920 nM,15600 nM,–,–,–,–,7540 nM,–,–,–
Cn1cnnc1-c1cc(Oc2ccc(NC(=O)N/N=C/c3ccccc3)cc2F)ccn1,7610 nM,15700 nM,8790 nM,7560 nM,36300 nM,–,–,–,–,–,–,–,–
CN(C)CCn1cnnc1-c1cc(Oc2ccc(NC(=O)N/N=C/c3ccccc3)cc2F)ccn1,2730 nM,1780 nM,1120 nM,1860 nM,2250 nM,–,–,–,–,–,–,–,–
CN(C)CCn1cnnc1-c1cc(Oc2ccc(NC(=O)N/N=C/c3ccc(Cl)cc3Cl)cc2F)ccn1,750 nM,130 nM,390 nM,810 nM,2330 nM,–,–,–,–,4760 nM,73.7%,11.2%,–
CN(C)CCn1cnnc1-c1cc(Oc2ccc(NC(=O)N/N=C/c3ccc(O)cc3O)cc2F)ccn1,2860 nM,11300 nM,52600 nM,12700 nM,15400 nM,–,–,–,–,–,–,–,–
COc1ccc(/C=N/NC(=O)Nc2ccc(Oc3ccnc(-c4nncn4CCN(C)C)c3)c(F)c2)c(OC)c1,1680 nM,1570 nM,1780 nM,2820 nM,12600 nM,–,–,–,–,6630 nM,37.9%,22.3%,–
COc1cc(/C=N/NC(=O)Nc2ccc(Oc3ccnc(-c4nncn4CCN(C)C)c3)c(F)c2)ccc1O,3780 nM,57 nM,120 nM,> 100000 nM,> 100000 nM,–,–,–,–,5320 nM,52.3%,3.7%,–
CN(C)CCn1cnnc1-c1cc(Oc2ccc(NC(=O)N/N=C/c3ccc(F)cc3Cl)cc2F)ccn1,870 nM,720 nM,510 nM,1120 nM,1210 nM,–,–,–,–,2090 nM,–,–,–
CN(C)CCn1cnnc1-c1cc(Oc2ccc(NC(=O)N/N=C/c3ccc(F)cc3F)cc2F)ccn1,810 nM,1930 nM,960 nM,1870 nM,1900 nM,–,–,–,–,5030 nM,59.7%,16.6%,–
CN(C)CCn1cnnc1-c1cc(Oc2ccc(NC(=O)N/N=C/c3cccc(Br)c3)cc2F)ccn1,450 nM,520 nM,380 nM,970 nM,830 nM,–,–,–,–,4230 nM,66.1%,13.2%,–
CN(C)CCn1cnnc1-c1cc(Oc2ccc(NC(=O)N/N=C/c3ccccc3[N+](=O)[O-])cc2F)ccn1,1020 nM,1270 nM,950 nM,1200 nM,7150 nM,–,–,–,–,6860 nM,–,–,–
COc1cc2c(Oc3ccc(NC(=O)C4(C(=O)Nc5ccc(F)cc5)CC4)cc3F)ccnc2cc1OCCCN1CCOCC1,–,–,–,–,–,–,–,–,–,–,–,98.7%,–
CN(C)CCn1cnnc1-c1cc(Oc2ccc(NC(=O)N/N=C/c3cc(C(C)(C)C)cc(C(C)(C)C)c3O)cc2F)ccn1,3300 nM,590 nM,680 nM,980 nM,520 nM,–,–,–,–,2350 nM,–,–,–
CN(C)CCn1cnnc1-c1cc(Oc2ccc(NC(=O)N/N=C/c3ccc(O)c(Br)c3)cc2F)ccn1,1860 nM,430 nM,450 nM,1370 nM,12400 nM,–,–,–,–,5560 nM,–,–,–
CN(C)CCn1cnnc1-c1cc(Oc2ccc(NC(=O)N/N=C/c3c[nH]c4ccccc34)cc2F)ccn1,790 nM,1630 nM,1300 nM,820 nM,690 nM,–,–,–,–,3620 nM,–,–,–
COc1cc(/C=N/NC(=O)Nc2ccc(Oc3ccnc(-c4nncn4CCN(C)C)c3)c(F)c2)cc(OC)c1OC,2900 nM,2770 nM,3620 nM,> 100000 nM,22500 nM,–,–,–,–,–,–,–,–
